In ChEMBL document CHEMBL4041491, “Imidazo[1,2-a]pyrazin-8-amine core for the design of new adenosine receptor antagonists: Structural exploration to target the A3 and A2A subtypes” (Eur J Med Chem, 2017) one finds inhibition data, which are given here for 17 molecules.

By inhibition is commonly meant the percentage by which the read-out fell short of the control.

The target in experiment [1] is T1, Adenosine receptor A1 (Homo sapiens) (UniProt P30542).
T1 sequence (whole entry): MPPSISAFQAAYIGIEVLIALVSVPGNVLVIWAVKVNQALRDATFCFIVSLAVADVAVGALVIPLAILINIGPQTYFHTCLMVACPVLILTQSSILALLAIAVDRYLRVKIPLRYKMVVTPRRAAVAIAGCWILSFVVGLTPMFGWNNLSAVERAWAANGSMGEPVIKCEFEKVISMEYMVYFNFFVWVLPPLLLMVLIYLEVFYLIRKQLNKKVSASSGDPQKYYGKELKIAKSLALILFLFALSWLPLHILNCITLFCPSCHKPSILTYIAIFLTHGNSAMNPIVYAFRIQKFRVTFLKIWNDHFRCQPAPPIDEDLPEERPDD
As to the kind of experiment: Displacement of [3H]DPCPX from human adenosine A1 receptor expressed in CHO cell membranes at 1 uM after 120 mins by scintillation counting method relative to control. The method in brief: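 hA1 CHO membranes (50 µg protein) with 1 nM [3H]DPCPX in 50 mM Tris HCl pH 7.4, 120 min at 25 °C. Six to eight antagonist concentrations, or 1 µM for percent inhibition. Nonspecific binding with 1 µM DPCPX. Ki via Cheng–Prusoff, four assays in duplicate, means ± SEM.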
(In general: In a radioligand displacement assay an active substance lowers the binding of a labelled ligand.)

Another experiment addresses Adenosine receptor A2a (Homo sapiens, UniProt P29274). Briefly: Displacement of [3H]ZM241385 from human adenosine A2A receptor expressed in CHO cell membranes at 1 uM after 60 mins by scintillation counting method relative to control. In short, it runs like this:
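hA2A CHO membranes (50 µg protein) with 1 nM [3H]ZM241385 in 50 mM Tris HCl, 10 mM MgCl2, pH 7.4, 60 min at 4 °C. Six to eight antagonist concentrations, or 1 µM for percent inhibition. Nonspecific binding with 1 µM ZM241385. Ki via Cheng–Prusoff, four assays in duplicate, means ± SEM.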

The target of experiment [2] is T2, Adenosine receptor A2b (Homo sapiens) (UniProt P29275).
T2 sequence (whole entry): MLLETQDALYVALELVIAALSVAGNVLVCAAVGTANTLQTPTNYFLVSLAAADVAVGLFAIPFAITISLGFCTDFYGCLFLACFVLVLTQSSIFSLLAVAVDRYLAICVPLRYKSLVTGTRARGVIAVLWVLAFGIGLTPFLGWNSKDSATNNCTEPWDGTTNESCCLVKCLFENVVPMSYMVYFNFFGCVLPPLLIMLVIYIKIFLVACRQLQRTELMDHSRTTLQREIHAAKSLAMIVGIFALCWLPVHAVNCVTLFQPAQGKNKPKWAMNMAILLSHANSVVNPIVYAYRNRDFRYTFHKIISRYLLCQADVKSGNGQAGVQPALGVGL
Briefly: Antagonist activity at human A2B receptor expressed in CHO cells assessed as inhibition of NECA-stimulated cAMP production at 1 uM by [3H]cAMP competition binding based scintillation counting method relative to control. It is filed as functional, cell-based. The method in brief:
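Transfected CHO cells (1 × 10^6/assay) in buffered saline pH 7.4 with adenosine deaminase 2 IU/ml and Ro 20-1724, preincubated 10 min at 37 °C. Test compound at 1 μM against 200 nM NECA-stimulated cAMP. TCA stop, ether extraction, cAMP measured by [3H]cAMP competition binding to bovine adrenal binding protein. Result given as percent inhibition.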

The next experiment deals with Adenosine receptor A3 (Homo sapiens, UniProt P0DMS8). As to the kind of experiment: Displacement of [125I]AB-MECA from human adenosine A3 receptor expressed in CHO cell membranes at 1 uM after 120 mins by scintillation counting method relative to control.
Chain of Adenosine receptor A3 (P0DMS8 whole entry, looked up): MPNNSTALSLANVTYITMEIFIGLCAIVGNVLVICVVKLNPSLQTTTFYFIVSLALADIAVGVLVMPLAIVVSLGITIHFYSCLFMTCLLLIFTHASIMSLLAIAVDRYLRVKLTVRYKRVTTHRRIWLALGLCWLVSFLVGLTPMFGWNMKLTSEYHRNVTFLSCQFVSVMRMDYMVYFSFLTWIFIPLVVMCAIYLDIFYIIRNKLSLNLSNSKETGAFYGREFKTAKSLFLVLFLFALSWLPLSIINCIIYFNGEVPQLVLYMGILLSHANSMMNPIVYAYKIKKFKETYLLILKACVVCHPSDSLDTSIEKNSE

Chain of Adenosine receptor A2a (P29274 whole entry): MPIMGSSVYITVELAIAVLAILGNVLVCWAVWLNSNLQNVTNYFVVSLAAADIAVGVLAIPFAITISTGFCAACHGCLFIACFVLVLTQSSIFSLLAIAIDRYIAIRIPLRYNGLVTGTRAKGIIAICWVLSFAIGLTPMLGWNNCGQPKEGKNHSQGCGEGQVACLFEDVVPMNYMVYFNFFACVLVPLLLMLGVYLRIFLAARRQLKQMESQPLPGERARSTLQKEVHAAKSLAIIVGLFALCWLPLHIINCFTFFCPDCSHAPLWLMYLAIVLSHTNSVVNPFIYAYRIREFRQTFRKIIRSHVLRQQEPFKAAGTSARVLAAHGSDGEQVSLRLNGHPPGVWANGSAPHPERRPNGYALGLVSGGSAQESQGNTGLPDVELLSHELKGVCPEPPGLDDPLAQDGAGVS

As for `Nc1nccn2cc(-c3ccccc3)nc12`, the inhibition in experiment [1] came out at 30%; at Adenosine receptor A2a, 13%; in experiment [2], 30%; at Adenosine receptor A3, 12%.
With `O=C(Nc1ccccc1)Nc1nccn2cc(-c3ccccc3)nc12`, the inhibition in experiment [1] amounted to 1%; at Adenosine receptor A2a, 1%; in experiment [2], 1%; at Adenosine receptor A3, 6%.
`Nc1nc(-c2ccc(Cl)cc2)cn2cc(-c3ccccc3)nc12`: the inhibition is 3% in experiment [1], 1% on Adenosine receptor A2a, 2% in experiment [2] and 1% on Adenosine receptor A3.
Consider `Nc1nc(-c2ccc(OCc3ccccc3)cc2)cn2cc(-c3ccccc3)nc12`, for which the inhibition in experiment [1] is 10%; on Adenosine receptor A2a, 1%; in experiment [2], 4%; at Adenosine receptor A3, 1%.
In the case of `Nc1nc(-c2ccco2)cn2cc(-c3ccccc3)nc12`, the inhibition in experiment [1] amounted to 28%; at Adenosine receptor A2a it was 38%; in experiment [2] it was 13%; on Adenosine receptor A3 it was 20%.
On the same counts, the results for `Cc1ccc(C(=O)Nc2nccn3cc(-c4ccccc4)nc23)cc1` are 26%, 21%, 10% and 45%.
For `Nc1nc(-c2cccc(C(=O)O)c2)cn2cc(-c3ccccc3)nc12` the same measures were 7%, 9%, 3% and 1%.
On to `Nc1nccn2cc(-c3ccco3)nc12`, for which the inhibition turned out to be 21% in experiment [1], 12% on Adenosine receptor A2a, 1% in experiment [2] and 5% on Adenosine receptor A3.
On the same counts, the results for `O=C(Nc1nccn2cc(-c3ccco3)nc12)c1ccccc1` are 7%, 1%, 1% and 22%.
As for `Nc1nc(-c2cccc(NC(=O)Cc3ccccc3)c2)cn2cc(-c3ccccc3)nc12`, the inhibition worked out at 37% in experiment [1], 33% at Adenosine receptor A2a, 7% in experiment [2] and 8% on Adenosine receptor A3.
For `O=C(Nc1nccn2cc(-c3ccccc3)nc12)c1cccnc1` the same measures were 24%, 13%, 22% and 42%.
On the same counts, the results for `O=C(c1ccc(F)cc1)N(C(=O)c1ccc(F)cc1)c1nc(-c2ccccc2)cn2cc(-c3ccccc3)nc12` are 1%, 1%, 3% and 31%.
On the same counts, the results for `COc1cccc(-c2cn3cc(-c4ccccc4)nc3c(N)n2)c1` are 37%, 24%, 30% and 21%.
As to `COc1ccc(-c2cn3ccnc(N)c3n2)cc1`, the inhibition (in experiment [1]; at Adenosine receptor A2a; in experiment [2]; at Adenosine receptor A3) was 1% throughout.
Take `COc1ccc(-c2cn3cc(-c4ccccc4)nc3c(N)n2)cc1`: the inhibition in experiment [1] worked out at 20%; on Adenosine receptor A2a, 23%; in experiment [2] it was 16%; on Adenosine receptor A3, 23%.
For `O=C(Nc1nccn2cc(-c3ccccc3)nc12)c1ccco1`, the inhibition came to 25% in experiment [1], 34% on Adenosine receptor A2a, 19% in experiment [2] and 40% on Adenosine receptor A3.
For `COc1ccc(-c2cn3cc(Br)nc(N)c3n2)cc1` the same measures were 29%, 11%, 27% and 24%.
